Measurements of several laboratories.
Each line is one published result; the experiments were not run side by side.
Target: Mitogen-activated protein kinase kinase kinase 2 (MAP3K2, Homo sapiens, UniProt Q9Y2U5)
Residues used in one study (Q9Y2U5 1-619): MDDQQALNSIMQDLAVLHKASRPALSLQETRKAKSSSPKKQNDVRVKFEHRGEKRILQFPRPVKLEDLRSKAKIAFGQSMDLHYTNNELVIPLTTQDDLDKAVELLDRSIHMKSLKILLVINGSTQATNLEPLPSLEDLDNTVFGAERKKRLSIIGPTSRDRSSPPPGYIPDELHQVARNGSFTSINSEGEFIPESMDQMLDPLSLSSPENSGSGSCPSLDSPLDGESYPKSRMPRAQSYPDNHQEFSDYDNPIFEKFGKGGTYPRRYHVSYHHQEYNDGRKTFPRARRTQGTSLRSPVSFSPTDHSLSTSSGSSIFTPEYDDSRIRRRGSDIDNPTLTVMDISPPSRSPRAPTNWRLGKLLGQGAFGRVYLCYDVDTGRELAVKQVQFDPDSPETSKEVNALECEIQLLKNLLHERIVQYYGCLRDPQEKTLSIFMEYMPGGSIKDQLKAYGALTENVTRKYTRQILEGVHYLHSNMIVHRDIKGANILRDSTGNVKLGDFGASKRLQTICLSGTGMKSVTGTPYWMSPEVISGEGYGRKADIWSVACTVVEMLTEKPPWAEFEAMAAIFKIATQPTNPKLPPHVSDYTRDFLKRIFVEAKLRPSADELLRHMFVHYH

SMILES	observed	action	technique	tested at	quantity	result
CO[C@@H]1[C@H](N(C)C(=O)c2ccccc2)C[C@H]2O[C@]1(C)n1c3ccccc3c3c4c(c5c6ccccc6n2c5c31)C(=O)NC4	enzyme activity	inhibitor	–	1 µM	inhibition	94%
C1=C/COCc2cc(ccc2OCCN2CCCC2)Nc2nccc(n2)-c2cccc(c2)COC/1	binding	–	–	0.1 µM	remaining binding	38%
CN1CCN(C(=O)c2ccc(NC(=O)Nc3ccc(N(C)c4ccnc(Nc5ccc(CS(C)(=O)=O)cc5)n4)cc3)cc2)CC1	binding	–	competition with immobilised ligand	1 µM	remaining binding	38%
C=CC(=O)N1CCC([C@@H]2CCNc3c(C(N)=O)c(-c4ccc(Oc5ccccc5)cc4)nn32)CC1	enzyme activity	inhibitor	–	1 µM	inhibition	39%
CC(C)S(=O)(=O)c1ccc2nccc(Nc3ccc4sc(C5CCCC5)nc4c3)c2c1	enzyme activity	inhibitor	–	1 µM	activity vs control	103%
COc1ccc2oc(-c3ccc4nc(N)oc4c3)c/c(=N\c3ccccc3NC(=O)CCN)c2c1	binding	–	–	1 µM	remaining binding	101%
Cc1cc(O)c(-c2ccc([C@@H](C)CN(C)C)cc2)c2c1[nH]c(=O)c1sccc12	enzyme activity	inhibitor	–	0.1 µM	inhibition	-1.76%
CCCCC(=O)Nc1ccc(-c2ccc3ncn(CCC)c(=O)c3c2)cn1	binding	–	competition with immobilised ligand	0.5 µM	remaining binding	100%
COc1ccc2[nH]c3c4[nH]c5ccc(OC)cc5c4c4c(c3c2c1)C(=O)NC4=O	binding	–	competition with immobilised ligand	1 µM	remaining binding	85%
C#Cc1cc(-c2cc(Nc3nc(N[C@@H](C)c4ccc(F)cn4)ncc3Cl)n[nH]2)ccc1C=O	enzyme activity	inhibitor	–	0.2 µM	inhibition	55.2%
